Data set [1] in a line: Toxicity in ip dosed CF1 mouse after 14 days of injection. To be noted: in vivo. Type of data set: organism-based. In a few lines: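 Female Carworth Farms mice, 16-20 g. Compound was suspended in 1% aqueous methylcellulose (ultrasonicated if insoluble) and diluted to doses of 4-324 mg/kg, given as 0.45 mL per mouse by a single intraperitoneal injection. Five mice per dose; survivors were counted at 14 days. LD50 is expressed in μmol/kg.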

Data set [2] relates to Sarcoma-180. Description: Antitumor activity against mouse Sarcoma 180 at 10 to 50% of LD50. The class given is functional. The essentials: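 Mice carrying well-advanced Sarcoma-180 tumours received a single intraperitoneal dose.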
A short description of data set [3]: Prodrug conversion in pig liver homogenate assessed as cleavage of labelled compound. Type of data set: ADME, tissue-based, Sus scrofa.
The subject of data set [4] is Liver. Description: Prodrug conversion in rat liver homogenate assessed as cleavage of labelled compound. The class given is ADME, tissue-based.
In data set [5] the test system is Liver. Description: Prodrug conversion in guinea pig liver homogenate assessed as release of labelled carbobenzyloxy-L-pro-lyl-L-leucine. Type of data set: ADME, tissue-based, Cavia porcellus.
The nature of data set [6]: Drug metabolism assessed as bacterial collagenase-mediated compound disappearance after 24 hrs by TLC autoradiography. The class given is ADME. The essentials:
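14C-labelled substrate at 2 mg/mL in dimethyl sulfoxide. 0.3 mL of it was mixed with 0.95 mL of pH 7.3 barbiturate/acetate/NaCl buffer containing calcium acetate, actidione and DMSO; the reaction mixture was 28% DMSO. The buffer held 5 mg bacterial collagenase (375 units/mg). Controls had no enzyme, trypsin or bovine serum albumin. Products were followed by TLC autoradiography.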

In data set [7] the test system is Liver. Description: Prodrug conversion in rat liver homogenate assessed as release of labelled carbobenzyloxy-L-pro-lyl-L-leucine. Type of data set: ADME, tissue-based.
The test system of data set [8] is Sarcoma-180. Description: Drug metabolism assessed as mouse Sarcoma 180 homogenate-mediated compound disappearance after 24 hrs by TLC autoradiography. The class given is ADME. To be noted: sarcoma-180, 24 h. In a few lines: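 S-180 tumour tissue (0.85 g) was homogenised in cold pH 7.3 calcium acetate/DMSO buffer containing actidione, then spun at 5000 rpm for 10 min. The supernatant replaced enzyme in the collagenase-type assay with 14C-labelled substrate (2 mg/mL in DMSO) in 28% DMSO reaction mixture. Disappearance and products were read by TLC autoradiography.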

Data set [9] is described as follows: Prodrug conversion in pig liver homogenate assessed as release of labelled carbobenzyloxy-L-pro-lyl-L-leucine. The class given is ADME, tissue-based, Sus scrofa.
The subject of data set [10] is Liver. Description: Prodrug conversion in mouse liver homogenate assessed as release of labelled carbobenzyloxy-L-pro-lyl-L-leucine. The class given is ADME, tissue-based.
Data set [11] has as its system Liver. Description: Prodrug conversion in mouse liver homogenate assessed as cleavage of labelled compound. Type of data set: ADME, tissue-based.
In data set [12] the test system is Liver. Description: Prodrug conversion in guinea pig liver homogenate assessed as cleavage of labelled compound. The class given is ADME, tissue-based, Cavia porcellus.

Structures are written as SMILES. The source made the active and inactive calls. No cut-off for these calls is given here. Where a SMILES comes first, the peptide text is derived from it. The star is where a group is joined. NH(4-N(CH2CH2Cl)2-phenyl) = ClCCN(CCCl)c1ccc(N*)cc1; Cbz = O=C(OCc1ccccc1)*

One may read the LD50 as the dose expected to kill half of the subjects tested. `NCC(=O)N1CCC[C@H]1C(=O)NCC(=O)Nc1ccc(N(CCCl)CCCl)cc1.O=C(O)C(F)(F)F` yielded an LD50 at 336 h in data set [1] of 19.7 µmol/kg.

For the compound `CC(C)C[C@H](NC(=O)[C@@H]1CCCN1C(=O)[C@H](N)Cc1ccccc1)C(=O)NCC(=O)N1CCC[C@H]1C(=O)NCC(=O)Nc1ccc(N(CCCl)CCCl)cc1.O=C(O)C(F)(F)F`, the LD50 at 336 h in [1] came out at 106 µmol/kg.

As for `CC(C)C[C@H](NC(=O)[C@@H]1CCCN1C(=O)[C@H](N)CCCCN)C(=O)NCC(=O)N1CCC[C@H]1C(=O)NCC(=O)Nc1ccc(N(CCCl)CCCl)cc1.O=C(O)C(F)(F)F`, the result in the data set on Sarcoma-180 [2] was inactive. In data set [1], the LD50 at 336 h is 78 µmol/kg.

Compound `CC(C)C[C@H](N)C(=O)NCC(=O)N1CCC[C@H]1C(=O)NCC(=O)Nc1ccc(N(CCCl)CCCl)cc1.O=C(O)C(F)(F)F` (H-LGPG-{NH(4-N(CH2CH2Cl)2-phenyl)}) showed an LD50 at 336 h in [1] of 10.4 µmol/kg.

Regarding `CC(C)C[C@H](NC(=O)[C@@H]1CCCN1C(=O)OCc1ccccc1)C(=O)NCC(=O)N1CCC[C@H]1C(=O)NCC(=O)Nc1ccc(N(CCCl)CCCl)cc1` (Cbz-PLGPG-{NH(4-N(CH2CH2Cl)2-phenyl)}), in the data set with Sarcoma-180 [2], the outcome was inactive. This compound yielded an LD50 at 336 h in [1] of 123 µmol/kg.

As to `CC(C)C[C@H](NC(=O)[C@@H]1CCCN1C(=O)O[14CH2]c1ccccc1)C(=O)NCC(=O)N1CCC[C@H]1C(=O)NCC(=O)Nc1ccc(N(CCCl)CCCl)cc1`, the Drug metabolism result (in [3]; with Liver [4]; in the data set on Liver [5]; in data set [6]; with Liver [7]; with Sarcoma-180 [8]) was “metabolite_detected” throughout. Moreover, the Drug metabolism entry (in data set [9]; in the data set with Liver [10]; in the data set with Liver [11]; in the data set with Liver [12]) was “metabolite_detected” in each case.

`CC(C)C[C@H](NC(=O)[C@@H]1CCCN1C(=O)[C@@H](CCCCNC(=O)OC(C)(C)C)NC(=O)OC(C)(C)C)C(=O)NCC(=O)N1CCC[C@H]1C(=O)NCC(=O)Nc1ccc(N(CCCl)CCCl)cc1` came in with an LD50 at 336 h in [1] of 100 µmol/kg.

In data set [1], `O=C(CNC(=O)[C@@H]1CCCN1C(=O)OCc1ccccc1)Nc1ccc(N(CCCl)CCCl)cc1` gave an LD50 at 336 h of 119 µmol/kg.

On to `CC(C)C[C@H](NC(=O)[C@@H]1CCCN1C(=O)[C@@H](C)NC(=O)OC(C)(C)C)C(=O)NCC(=O)N1CCC[C@H]1C(=O)NCC(=O)Nc1ccc(N(CCCl)CCCl)cc1`, for which the LD50 at 336 h in data set [1] worked out at 94.5 µmol/kg.

In turn, `CC(C)C[C@H](NC(=O)[C@@H]1CCCN1C(=O)[C@@H](Cc1ccccc1)NC(=O)OC(C)(C)C)C(=O)NCC(=O)N1CCC[C@H]1C(=O)NCC(=O)Nc1ccc(N(CCCl)CCCl)cc1` displayed an LD50 at 336 h in data set [1] of 105 µmol/kg.

Values taken from ChEMBL document CHEMBL3244147 (J Med Chem, 1978).
